Data from ChEMBL document CHEMBL1145455, “Cytotoxic withanolides from the flowers of Datura metel” (J Nat Prod, 2007).

Experiments:
Assay type in all cases: functional, cell-based
[1] = test system: K562; assay: Cytotoxicity against human K562 cells after 48 hrs; details: K562, 48 h
Summary of the method: (§1)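 MTT colorimetric assay. Cells were kept in RPMI-1640 with 10% fetal bovine serum at 37 °C, 5% CO2, humidified. They were seeded at 6 × 10^4 cells/mL and allowed to attach for 24 h. Diluted samples were then added for 48 h. MTT (0.5 mg/mL) was added for 3 h, and optical density was read at 550 nm.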

[2] = test system: BGC-823; assay: Cytotoxicity against human BGC823 cells after 48 hrs; details: BGC-823, 48 h; summary of the method: as §1
[3] = test system: A549; assay: Cytotoxicity against human A549 cells after 48 hrs; details: A549, 48 h; summary of the method: as §1

Structure (SMILES)	IC50 [1]	IC50 [2]	IC50 [3]
C=C1C(=O)O[C@@H]2C[C@]1(C)OC[C@H]2[C@H]1CC[C@H]2[C@@H]3CC=C4CC=CC(=O)[C@]4(C)[C@H]3C[C@@H](O)[C@]12C [WITHAMETELIN L]	550 nM	1600 nM	2000 nM
C=C1C(=O)O[C@@H]2C[C@@]1(C)OC[C@H]2C1CCC2C3C[C@H]4OC(=O)CC=CC4=C(C)C3CCC21C (stereo partly drawn) [1,10-SECO-WITHAMETELIN B]	> 10000 nM	> 10000 nM	> 10000 nM
C=C1C(=O)O[C@@H]2C[C@@]1(C)OC[C@H]2C1CCC2C3C[C@H]4OC(=O)CC=CC4=C(C)C3C[C@@H](O)C21C (stereo partly drawn) [12BETA-HYDROXY-1,10-SECO-WITHAMETELIN B]	> 10000 nM	> 10000 nM	> 10000 nM
C=C1C(=O)O[C@@H]2C[C@@]1(C)OC[C@H]2C1CCC2C3CC=C4C=CCC(=O)C4(C)C3C[C@@H](O)C21C (stereo partly drawn) [WITHAMETELIN M]	> 10000 nM	> 10000 nM	> 10000 nM
C=C1C(=O)O[C@@H]2C[C@@]1(C)OC[C@H]2C1CCC2C3C[C@@H](O)C4=CC=CC(=O)C4(C)C3C[C@@H](O)C21C (stereo partly drawn) [WITHAMETELIN K]	120 nM	1900 nM	3500 nM
COc1cccc2c1C(=O)c1c(O)c3c(c(O)c1C2=O)C[C@@](O)(C(=O)CO)C[C@@H]3O[C@H]1C[C@H](N)[C@H](O)[C@H](C)O1 [DOXORUBICIN]	580 nM	350 nM	750 nM
C=C1C(=O)O[C@@H]2C[C@@]1(C)OC[C@H]2C1CCC2C3C[C@H](O)[C@]4(O)CC=CC(=O)C4(C)C3CCC21C (stereo partly drawn) [WITHMETELIN O]	> 10000 nM	> 10000 nM	> 10000 nM
C=C1C(=O)O[C@@H]2C[C@@]1(C)OC[C@H]2C1CCC2C3C[C@H]4O[C@]45CC=CC(=O)C5(C)C3C[C@@H](O)C21C (stereo partly drawn) [WITHAMETELIN I]	50 nM	1300 nM	1200 nM
C=C1C(=O)O[C@@H]2C[C@@]1(C)OC[C@H]2C1CC[C@H]2[C@@H]3C[C@H]4O[C@]45C[C@H](O)CC(=O)C5(C)[C@H]3CCC12C (stereo partly drawn)	460 nM	1000 nM	1700 nM
CC1=C(CO[C@@H]2O[C@H](CO)[C@@H](O)[C@H](O)[C@H]2O)C(=O)O[C@@H]([C@@H](CO)C2CCC3C4C[C@@H](O)[C@@]5(O)CC=CC(=O)C5(C)C4CCC32C)C1 (stereo partly drawn) [WITHMETELIN P]	> 10000 nM	> 10000 nM	> 10000 nM
C=C1C(=O)O[C@@H]2C[C@@]1(C)OC[C@H]2C1CCC2C3C[C@@H](O)[C@@]4(O)CC=CC(=O)C4(C)C3C[C@@H](O)C21C (stereo partly drawn) [WITHAMETELIN J]	2500 nM	5200 nM	> 10000 nM
